Bioassay records as filed in PubChem BioAssay.
Rows were chosen to be rich in hits. Some 2.1% of all compounds tested hit in one or more screens of this group.
RanGTP-Imp inh: inhibitors of RanGTP-importin-beta interaction, primary screen, biochemical, FRET, CFP-Ran, YFP-importin-beta, homogeneous; cell-free CFP-Ran/YFP-importin-beta FRET ratio; 300,000 tested, 1.1% active; inhibition, % (no concentration beside the values);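 active = more than half of the replicate wells show a fall in the fluorescence ratio signal beyond about 16%, limit read from the data, passing the limit was not always enough; inconclusive = exactly half of the replicate wells pass the set limit; inactive = fewer than half of replicates pass the limit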
TbHK1 inh: T. brucei hexokinase 1 inhibition. inhibition, % at 10 µM. recombinant TbHK1, G6PDH-coupled NADH A340. 220,000 tested, 0.11% active;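 active = inhibition of 50% or more in the single-dose primary screen; inactive = inhibition below 50%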
Runt-SMMHC FRET: inhibitors of human RUNX1 Runt domain binding to CBFb-SMMHC; inhibition, % at 20 µM; 220,000 tested, 0.74% active; Cerulean-Runt/Venus-CBFb-SMMHC FRET ratio 530/480, 1 h; AID 1434; Q01196+Q13951;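 active = mean inhibition across duplicate retests at 20 µM reaching about 50%, limit read from the data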;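 also: inhibitors lower the FRET ratio by blocking Runt binding to CBFb-SMMHC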
Target sequence (Q01196 whole entry, looked up, the tested form may be a part): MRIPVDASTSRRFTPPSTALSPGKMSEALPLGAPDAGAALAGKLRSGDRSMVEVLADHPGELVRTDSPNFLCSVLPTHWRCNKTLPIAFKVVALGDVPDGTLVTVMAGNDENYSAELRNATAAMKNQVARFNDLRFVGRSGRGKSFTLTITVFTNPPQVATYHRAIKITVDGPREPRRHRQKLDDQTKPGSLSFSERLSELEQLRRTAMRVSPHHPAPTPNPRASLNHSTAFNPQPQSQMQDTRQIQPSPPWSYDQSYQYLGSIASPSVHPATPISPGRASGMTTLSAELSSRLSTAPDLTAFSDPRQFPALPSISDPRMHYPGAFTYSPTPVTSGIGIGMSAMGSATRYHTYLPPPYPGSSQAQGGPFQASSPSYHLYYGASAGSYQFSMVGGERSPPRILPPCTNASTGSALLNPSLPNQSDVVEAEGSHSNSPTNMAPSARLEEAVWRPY
Target sequence (Q13951 whole entry, looked up, the tested form may be a part): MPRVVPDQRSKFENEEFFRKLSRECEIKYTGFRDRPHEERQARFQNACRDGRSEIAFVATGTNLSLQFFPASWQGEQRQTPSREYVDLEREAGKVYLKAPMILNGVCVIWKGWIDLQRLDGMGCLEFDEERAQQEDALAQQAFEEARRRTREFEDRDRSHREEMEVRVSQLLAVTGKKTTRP
p97 ATPase inh: inhibitors of human p97 ATPase; P55072; recombinant p97 ATPase, Kinase-Glo ATP luminescence, 3 h; inhibition, % at 8 µM; 220,000 tested, 0.42% active; in the data active = inhibition above about 15%
Runt-CBFb FRET: Runt domain-CBFb interaction inhibition; inhibition, % at 20 µM; 220,000 tested, 0.46% active; Cerulean-Runt/Venus-CBFb FRET ratio 530/480, 1 h; Q01196+Q13951;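 active = inhibition over about 50% at 20 µM in the single-dose screen, limit read from the data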
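Schedule: protein complex preformed 1 h, compound exposure 1 h, room temperature, dark; test system: Cerulean-labeled Runt domain protein; amount: 100 nM per protein; buffer or medium: Tris 50 mM pH 7.5, KCl, K2SO4, 0.01% BSA; read-out: loss of energy transfer signal; detection: FRET fluorescence; controls: 5 µM unlabeled CBFb as full-inhibition high control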
Hck Nef HTS: blocks Nef-activated human Hck kinase. 220,000 tested, 0.68% active. inhibition, % at 20 µM. P08631. Recombinant Hck-YEEI plus Nef, Z-Lyte FRET kinase assay;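 active = Hck-Nef kinase inhibition above about 50%, limit read from the data; inactive = inhibition below that limit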
Hits are given with their value.

How did CCCCCCNC(=O)N[C@@H](C(=O)NCCC[C@H]1CN2C(=NC[C@@H]2Cc2ccccc2)N1CCc1cccc(OC)c1)C(C)C do in these assays?
RanGTP-Imp inh: inactive; TbHK1 inh: inactive; Runt-SMMHC FRET: 63; Runt-CBFb FRET: inactive; Hck Nef HTS: inactive

How did O=C(c1ccccc1)[C@@H]1[C@@H](C(=O)c2ccc(F)cc2)[C@@]2(C(=O)Nc3ccccc32)[C@H]2c3ccccc3C=CN12 do in these assays?
RanGTP-Imp inh: 21; TbHK1 inh: inactive; Runt-SMMHC FRET: inactive; p97 ATPase inh: inactive; Runt-CBFb FRET: inactive; Hck Nef HTS: inactive

Results for CCOC(=O)CN(C#N)c1nc(N(C)C)nc(N(C)C)n1 ?
RanGTP-Imp inh: inactive; TbHK1 inh: inactive; Runt-SMMHC FRET: inactive; p97 ATPase inh: inactive; Runt-CBFb FRET: inactive; Hck Nef HTS: inactive

Results for O=c1c(O)c(-c2ccc3c(c2)OCO3)oc2ccccc12 ?
RanGTP-Imp inh: 32; TbHK1 inh: inactive; Runt-SMMHC FRET: inactive; p97 ATPase inh: inactive; Runt-CBFb FRET: inactive; Hck Nef HTS: inactive

What do the screens show for `Cc1nc2cc(C(F)(F)F)ccc2n1C`?
RanGTP-Imp inh: inactive; TbHK1 inh: inactive; Runt-SMMHC FRET: inactive; p97 ATPase inh: inactive; Runt-CBFb FRET: inactive; Hck Nef HTS: inactive

What do the screens show for `CCCCCC#CCC#CCC#CCC#CCCCC(=O)O`?
RanGTP-Imp inh: inactive; TbHK1 inh: inactive; Runt-SMMHC FRET: inactive; p97 ATPase inh: inactive; Runt-CBFb FRET: inactive; Hck Nef HTS: 76

Results for Cc1cc(N2C(=O)[C@@H]3[C@H](C2=O)[C@@H]2C[C@H]3C(Br)C2Br)no1 (stereo partly specified) ?
RanGTP-Imp inh: inactive; TbHK1 inh: inactive; Runt-SMMHC FRET: inactive; p97 ATPase inh: inactive; Runt-CBFb FRET: inactive; Hck Nef HTS: inactive

What do the screens show for `CC1CC1c1ccc(/C=C(\C#N)C(=O)Nc2ccc(Cl)cc2Cl)o1` (stereo unspecified)?
RanGTP-Imp inh: 40; TbHK1 inh: inactive; Runt-SMMHC FRET: inactive; p97 ATPase inh: inactive; Runt-CBFb FRET: inactive; Hck Nef HTS: inactive

How did Cc1ccc(CN2C(=O)N/C(=C/c3ccc(-c4ccc(C(=O)O)cc4)o3)C2=O)cc1 do in these assays?
RanGTP-Imp inh: inconclusive; TbHK1 inh: inactive; Runt-SMMHC FRET: 80.3; p97 ATPase inh: inactive; Runt-CBFb FRET: 126.2; Hck Nef HTS: 89.3

How did COc1ccc(C2CC(c3ccccc3)=NN2c2ccc(S(N)(=O)=O)cc2)cc1 (stereo unspecified) do in these assays?
RanGTP-Imp inh: inactive; TbHK1 inh: inactive; Runt-SMMHC FRET: inactive; p97 ATPase inh: inactive; Runt-CBFb FRET: inactive; Hck Nef HTS: 107.9

Results for Cc1ccc(-c2csc(NC(=O)/C=C/c3ccco3)c2C(=O)O)cc1 ?
RanGTP-Imp inh: inconclusive; TbHK1 inh: inactive; Runt-SMMHC FRET: inactive; p97 ATPase inh: inactive; Runt-CBFb FRET: inactive; Hck Nef HTS: 52

Results for C/C(=N\NC(=O)c1nnn(-c2nonc2N)c1C(C)C)c1cc(C)sc1C ?
RanGTP-Imp inh: 97.4

How did Cc1cccn2c(=O)c3cc(S(=O)(=O)c4ccc(F)cc4)c(=N)n(Cc4ccco4)c3nc12 do in these assays?
RanGTP-Imp inh: 84; TbHK1 inh: inactive; Runt-SMMHC FRET: 81; p97 ATPase inh: inactive; Runt-CBFb FRET: inactive; Hck Nef HTS: inactive

What do the screens show for `O=c1cc(O)c2ccc(O)cc2o1`?
RanGTP-Imp inh: inactive; TbHK1 inh: inactive; Runt-SMMHC FRET: inactive; p97 ATPase inh: inactive; Runt-CBFb FRET: inactive; Hck Nef HTS: inactive

Results for Nc1cc(=O)[nH]c(=O)n1-c1cccc(F)c1 ?
RanGTP-Imp inh: inactive; TbHK1 inh: inactive; Runt-SMMHC FRET: inactive; p97 ATPase inh: inactive; Runt-CBFb FRET: inactive; Hck Nef HTS: inactive

Results for COc1ccc(/C=C/C(=O)Oc2ccc(C)cc2)cc1 ?
RanGTP-Imp inh: inactive

What do the screens show for `COc1ccc(CCNC(=S)Nc2cccc(C)c2C)cc1`?
RanGTP-Imp inh: 27; TbHK1 inh: inactive; Runt-SMMHC FRET: inactive; p97 ATPase inh: inactive; Runt-CBFb FRET: inactive; Hck Nef HTS: inactive

How did CC1(C)CC(=O)c2sc(NC(=O)c3cccs3)nc2C1 do in these assays?
RanGTP-Imp inh: inconclusive; TbHK1 inh: inactive; Runt-SMMHC FRET: inactive; p97 ATPase inh: inactive; Runt-CBFb FRET: inactive; Hck Nef HTS: inactive

How did CCOC(=S)SCc1cn2ccc(C)cc2n1 do in these assays?
RanGTP-Imp inh: 21; TbHK1 inh: inactive; Runt-SMMHC FRET: inactive; p97 ATPase inh: inactive; Runt-CBFb FRET: inactive; Hck Nef HTS: inactive

What do the screens show for `Cc1ccc(S(=O)(=O)NC(=O)NCCCN2CCOCC2)cc1`?
RanGTP-Imp inh: inactive

Results for Cc1cc(Nc2c(C)n(C)n(-c3ccccc3)c2=O)n2c(nc3ccccc32)c1C#N ?
RanGTP-Imp inh: 107.1; TbHK1 inh: inactive; Runt-SMMHC FRET: inactive; p97 ATPase inh: inactive; Runt-CBFb FRET: inactive; Hck Nef HTS: inactive

How did Cc1cc(OCc2ccc(C(=O)n3cccn3)o2)ccc1Cl do in these assays?
RanGTP-Imp inh: 66.5; TbHK1 inh: inactive; Runt-SMMHC FRET: inactive; p97 ATPase inh: inactive; Runt-CBFb FRET: inactive; Hck Nef HTS: inactive

Results for Cc1cc(C)cc(Nc2cc(C)nc3nc(C)nn23)c1 ?
RanGTP-Imp inh: inactive; TbHK1 inh: inactive; Runt-SMMHC FRET: inactive; p97 ATPase inh: inactive; Runt-CBFb FRET: inactive; Hck Nef HTS: inactive

Results for Nc1nc(N)c(N=Nc2ccc(SCC(=O)O)cc2)c(=O)[nH]1 ?
RanGTP-Imp inh: 44.0; TbHK1 inh: inactive; Runt-SMMHC FRET: inactive; p97 ATPase inh: inactive; Runt-CBFb FRET: inactive; Hck Nef HTS: inactive

What do the screens show for `Cc1cccn2c(=O)c3cc(C(=O)NCc4ccc(F)cc4)c(=N)n(CC4CCCO4)c3nc12` (stereo unspecified)?
RanGTP-Imp inh: 185

Results for Cc1cccc(NC(=O)CN2C(=O)N/C(=C\c3ccc(-c4cccc(C(=O)O)c4)o3)C2=O)c1 ?
RanGTP-Imp inh: 25.6; TbHK1 inh: inactive; Runt-SMMHC FRET: 80.2; p97 ATPase inh: inactive; Runt-CBFb FRET: 85.3; Hck Nef HTS: 80.1

What do the screens show for `CCN(CC)c1ccc(/C=N/NC(=O)c2cccc(S(=O)(=O)Nc3ccccc3OC)c2)c(O)c1`?
RanGTP-Imp inh: inactive; TbHK1 inh: inactive; Runt-SMMHC FRET: 81; p97 ATPase inh: inactive; Runt-CBFb FRET: inactive; Hck Nef HTS: inactive

What do the screens show for `COC(=O)C1=CNC=C(C(=O)OC)C1c1ccc(Cl)cc1`?
RanGTP-Imp inh: inactive; TbHK1 inh: inactive; Runt-SMMHC FRET: 83; p97 ATPase inh: inactive; Runt-CBFb FRET: inactive; Hck Nef HTS: inactive

Results for Cc1cccc(CN2CCN(Cc3ccco3)CC2)c1 ?
RanGTP-Imp inh: inactive

Results for N=c1c(C(=O)NC2CCCCC2)cc2c(=O)n3ccccc3nc2n1Cc1ccccc1 ?
RanGTP-Imp inh: 180.1

How did CCOC(=O)c1c(C)nsc1NC(=O)c1ccco1 do in these assays?
RanGTP-Imp inh: inactive

How did CCCN(CCC)C(=O)c1ccc2c(=O)n(Cc3ccco3)c(=S)[nH]c2c1 do in these assays?
RanGTP-Imp inh: inactive; TbHK1 inh: inactive; Runt-SMMHC FRET: inactive; p97 ATPase inh: inactive; Runt-CBFb FRET: inactive; Hck Nef HTS: inactive

Results for Cc1ccc(S(=O)(=O)NC(=O)c2cc(C)n(CCCN3CCOCC3)c2C)cc1 ?
RanGTP-Imp inh: 60.0; TbHK1 inh: inactive; Runt-SMMHC FRET: inactive; p97 ATPase inh: inactive; Runt-CBFb FRET: inactive; Hck Nef HTS: inactive

Results for O=c1[nH]c(N/N=C/c2cc3c(cc2[N+](=O)[O-])OCO3)nc2ccccc12 ?
RanGTP-Imp inh: inactive; TbHK1 inh: inactive; Runt-SMMHC FRET: inactive; p97 ATPase inh: inactive; Runt-CBFb FRET: inactive; Hck Nef HTS: inactive
